Data set [1] has as its target T1, Short transient receptor potential channel 7 (Homo sapiens) (UniProt Q9HCX4).
T1 sequence (whole entry): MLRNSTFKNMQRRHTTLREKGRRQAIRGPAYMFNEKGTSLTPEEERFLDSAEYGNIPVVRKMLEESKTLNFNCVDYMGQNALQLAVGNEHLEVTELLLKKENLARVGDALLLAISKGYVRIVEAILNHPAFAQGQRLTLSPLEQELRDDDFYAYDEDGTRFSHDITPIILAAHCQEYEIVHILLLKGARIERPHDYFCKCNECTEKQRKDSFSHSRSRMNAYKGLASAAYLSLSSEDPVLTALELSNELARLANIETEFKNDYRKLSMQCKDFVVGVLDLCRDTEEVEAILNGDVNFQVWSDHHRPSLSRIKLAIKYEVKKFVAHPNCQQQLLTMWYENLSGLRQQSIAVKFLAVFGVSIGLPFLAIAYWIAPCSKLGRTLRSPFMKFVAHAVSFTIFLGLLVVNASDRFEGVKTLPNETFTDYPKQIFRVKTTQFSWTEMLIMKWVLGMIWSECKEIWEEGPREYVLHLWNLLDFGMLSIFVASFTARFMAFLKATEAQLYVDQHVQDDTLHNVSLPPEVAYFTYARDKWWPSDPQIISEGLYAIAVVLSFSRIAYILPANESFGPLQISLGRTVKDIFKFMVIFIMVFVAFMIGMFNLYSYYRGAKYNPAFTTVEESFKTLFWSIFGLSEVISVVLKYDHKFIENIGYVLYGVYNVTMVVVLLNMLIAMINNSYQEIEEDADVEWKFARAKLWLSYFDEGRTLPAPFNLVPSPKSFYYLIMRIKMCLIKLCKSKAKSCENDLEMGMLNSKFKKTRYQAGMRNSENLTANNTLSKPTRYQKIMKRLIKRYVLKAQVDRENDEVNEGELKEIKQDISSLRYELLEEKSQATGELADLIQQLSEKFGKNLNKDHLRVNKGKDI
Nature of the data set: Inhibition of human TRPC7 expressed in HEK293 cells assessed as inhibition of GSK170-induced current at 10 uM by whole cell patch-clamp method. In kind it is cell-based. In a few lines:
(§1)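 TRP channels overexpressed in HEK293 cells (hTRPA1, rTRPV1, rTRPV4, mouse TRPC6, hTRPC7, hTRPM8). Whole-cell patch clamp with Ca2+-free solutions to avoid desensitization. Channels fully activated with high concentrations of their agonists (AITC for TRPA1, capsaicin for TRPV1, GSK1016790A for TRPV4), then 10 μM test compound perfused with agonist. Result expressed as percentage of peak current blocked; mean ± SD.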
For orientation: The patch-clamp technique gives a direct electrical read-out from membranes.

In data set [2] the target is Transient receptor potential cation channel subfamily M member 8 (Homo sapiens) (UniProt Q7Z2W7). Description: Inhibition of human TRPM8 expressed in HEK293 cells assessed as inhibition of […]-induced current at 10 uM by whole cell patch-clamp method. It is filed as cell-based. In a few lines:
as §1

Data set [3] concerns the target Transient receptor potential cation channel subfamily A member 1 (Homo sapiens) (UniProt O75762). Description: Inhibition of human TRPA1 expressed in HEK293 cells assessed as inhibition of AITC-induced current at 10 uM by whole cell patch-clamp method. In kind it is cell-based. A digest of the protocol:
as §1

A short description of data set [4]: Metabolic stability in mouse liver microsomes assessed as half life at […] measured up to 240 mins in presence of NADPH regeneration system by LC-MS analysis. It is filed as ADME, Microsome. (Microsomes from liver hold many membrane-bound enzymes, among them those of drug oxidation.)
The nature of data set [5]: Metabolic stability in rat liver microsomes assessed as half life at […] measured up to 240 mins in presence of NADPH regeneration system by LC-MS analysis. It is filed as ADME, Microsome.
The nature of data set [6]: Metabolic stability in human liver microsomes assessed as half life at […] measured up to 240 mins in presence of NADPH regeneration system by LC-MS analysis. It is filed as ADME, Microsome.
Data set [7] is described as follows: Toxicity in NSG/ICR mouse assessed as body weight loss at 200 mg/kg, ip administered once daily for 5 days. Particulars: in vivo, 120 h, dose 200 mg/kg/day, time 5 day. It is filed as organism-based. In a few lines: (§2)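 Mice (n = 5 per group) dosed at 200 mg/kg by intraperitoneal injection once daily for 5 consecutive days. Survival monitored. Body weight expressed as mean percent change ± SD relative to weight at the start of treatment (day 0), with 15% weight loss as the reference line.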

Data set [8] can be described thus: Toxicity in NSG/ICR mouse assessed as survival at 200 mg/kg, ip administered once daily for 5 days. Particulars: in vivo, 200 mg/kg, 120 h, dose 200 mg/kg/day, time 5 day. In kind it is organism-based. A digest of the protocol:
as §2

The target of data set [9] is T2, Short transient receptor potential channel 3 (Homo sapiens, UniProt Q13507).
T2 sequence (Q13507 whole entry): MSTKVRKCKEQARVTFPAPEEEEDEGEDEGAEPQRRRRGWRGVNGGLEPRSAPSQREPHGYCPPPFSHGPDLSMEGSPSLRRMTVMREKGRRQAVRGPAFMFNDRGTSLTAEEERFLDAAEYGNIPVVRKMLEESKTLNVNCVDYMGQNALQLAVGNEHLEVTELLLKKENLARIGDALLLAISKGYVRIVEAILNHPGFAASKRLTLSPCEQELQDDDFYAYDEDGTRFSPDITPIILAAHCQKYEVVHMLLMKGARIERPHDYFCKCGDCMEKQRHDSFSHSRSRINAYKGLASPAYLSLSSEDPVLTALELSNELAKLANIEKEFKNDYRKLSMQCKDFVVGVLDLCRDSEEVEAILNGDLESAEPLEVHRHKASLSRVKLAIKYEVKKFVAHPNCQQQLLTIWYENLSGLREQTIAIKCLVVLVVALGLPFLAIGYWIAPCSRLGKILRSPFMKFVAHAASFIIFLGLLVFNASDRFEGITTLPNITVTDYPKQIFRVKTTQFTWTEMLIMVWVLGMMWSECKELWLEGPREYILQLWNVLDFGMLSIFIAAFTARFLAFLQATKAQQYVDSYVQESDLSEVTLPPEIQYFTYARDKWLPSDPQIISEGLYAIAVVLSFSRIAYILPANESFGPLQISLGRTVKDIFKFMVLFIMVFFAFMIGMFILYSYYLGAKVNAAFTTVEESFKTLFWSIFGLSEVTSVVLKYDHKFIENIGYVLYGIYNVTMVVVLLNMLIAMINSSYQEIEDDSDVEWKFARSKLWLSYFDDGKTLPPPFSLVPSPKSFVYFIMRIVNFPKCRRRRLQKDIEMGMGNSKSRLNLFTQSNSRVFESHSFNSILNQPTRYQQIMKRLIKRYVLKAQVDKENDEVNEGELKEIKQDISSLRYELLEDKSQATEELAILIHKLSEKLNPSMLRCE
Description: Inhibition of human TRPC3 expressed in HEK293 cells assessed as inhibition of GSK170-induced current in presence of 2 mM extracellular calcium by whole cell patch-clamp method. In kind it is cell-based. In a few lines:
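hTRPC3 in HEK293 cells, whole-cell patch clamp with 2 mM extracellular Ca2+. Currents elicited by 1 μM GSK1702934A and challenged with a range of inhibitor concentrations by perfusion. Each concentration tested on separate cells and normalized to the cell's maximum amplitude. Dose–response curve built from the data; mean ± SD.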

Molecules are shown by their SMILES. Active and inactive are the calls of the source.

As a reminder, the inhibition is the share of the control response that was lost under treatment. Broadly, the half-life is the time needed for the level to fall by half in the phase considered. For orientation: IC50 means the concentration at which inhibition is half-maximal.

Transient receptor potential cation channel subfamily A member 1 (Homo sapiens), sequence (O75762 whole entry): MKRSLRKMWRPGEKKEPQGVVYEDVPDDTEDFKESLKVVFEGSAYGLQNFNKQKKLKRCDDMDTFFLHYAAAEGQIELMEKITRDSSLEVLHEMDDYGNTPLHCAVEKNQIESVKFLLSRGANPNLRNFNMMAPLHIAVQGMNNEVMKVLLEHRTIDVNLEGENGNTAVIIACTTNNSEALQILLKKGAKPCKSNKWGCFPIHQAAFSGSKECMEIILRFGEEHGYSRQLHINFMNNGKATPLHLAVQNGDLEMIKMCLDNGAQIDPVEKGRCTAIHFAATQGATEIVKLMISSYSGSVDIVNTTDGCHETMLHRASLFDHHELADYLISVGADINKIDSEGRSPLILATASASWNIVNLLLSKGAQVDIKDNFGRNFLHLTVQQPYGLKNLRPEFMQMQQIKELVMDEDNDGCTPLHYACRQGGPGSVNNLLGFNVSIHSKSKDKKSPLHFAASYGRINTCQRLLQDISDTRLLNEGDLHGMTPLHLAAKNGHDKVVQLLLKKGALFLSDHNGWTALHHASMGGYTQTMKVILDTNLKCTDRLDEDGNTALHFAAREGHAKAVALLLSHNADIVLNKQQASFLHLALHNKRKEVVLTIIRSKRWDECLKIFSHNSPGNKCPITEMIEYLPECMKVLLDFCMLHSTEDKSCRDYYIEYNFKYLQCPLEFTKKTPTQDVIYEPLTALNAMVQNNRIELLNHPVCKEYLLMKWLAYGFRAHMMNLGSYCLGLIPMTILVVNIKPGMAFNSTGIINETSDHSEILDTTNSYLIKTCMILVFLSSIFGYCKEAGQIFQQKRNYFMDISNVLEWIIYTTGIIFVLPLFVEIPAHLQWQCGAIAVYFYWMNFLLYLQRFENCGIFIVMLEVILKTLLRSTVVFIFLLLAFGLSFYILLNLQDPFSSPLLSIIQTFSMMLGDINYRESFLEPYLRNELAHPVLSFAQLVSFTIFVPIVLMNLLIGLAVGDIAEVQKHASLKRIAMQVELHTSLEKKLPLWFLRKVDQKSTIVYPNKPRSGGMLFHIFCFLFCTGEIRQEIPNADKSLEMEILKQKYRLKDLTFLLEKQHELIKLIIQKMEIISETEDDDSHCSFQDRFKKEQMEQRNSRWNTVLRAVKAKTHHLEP
Transient receptor potential cation channel subfamily M member 8 (Homo sapiens), sequence (Q7Z2W7 whole entry, looked up): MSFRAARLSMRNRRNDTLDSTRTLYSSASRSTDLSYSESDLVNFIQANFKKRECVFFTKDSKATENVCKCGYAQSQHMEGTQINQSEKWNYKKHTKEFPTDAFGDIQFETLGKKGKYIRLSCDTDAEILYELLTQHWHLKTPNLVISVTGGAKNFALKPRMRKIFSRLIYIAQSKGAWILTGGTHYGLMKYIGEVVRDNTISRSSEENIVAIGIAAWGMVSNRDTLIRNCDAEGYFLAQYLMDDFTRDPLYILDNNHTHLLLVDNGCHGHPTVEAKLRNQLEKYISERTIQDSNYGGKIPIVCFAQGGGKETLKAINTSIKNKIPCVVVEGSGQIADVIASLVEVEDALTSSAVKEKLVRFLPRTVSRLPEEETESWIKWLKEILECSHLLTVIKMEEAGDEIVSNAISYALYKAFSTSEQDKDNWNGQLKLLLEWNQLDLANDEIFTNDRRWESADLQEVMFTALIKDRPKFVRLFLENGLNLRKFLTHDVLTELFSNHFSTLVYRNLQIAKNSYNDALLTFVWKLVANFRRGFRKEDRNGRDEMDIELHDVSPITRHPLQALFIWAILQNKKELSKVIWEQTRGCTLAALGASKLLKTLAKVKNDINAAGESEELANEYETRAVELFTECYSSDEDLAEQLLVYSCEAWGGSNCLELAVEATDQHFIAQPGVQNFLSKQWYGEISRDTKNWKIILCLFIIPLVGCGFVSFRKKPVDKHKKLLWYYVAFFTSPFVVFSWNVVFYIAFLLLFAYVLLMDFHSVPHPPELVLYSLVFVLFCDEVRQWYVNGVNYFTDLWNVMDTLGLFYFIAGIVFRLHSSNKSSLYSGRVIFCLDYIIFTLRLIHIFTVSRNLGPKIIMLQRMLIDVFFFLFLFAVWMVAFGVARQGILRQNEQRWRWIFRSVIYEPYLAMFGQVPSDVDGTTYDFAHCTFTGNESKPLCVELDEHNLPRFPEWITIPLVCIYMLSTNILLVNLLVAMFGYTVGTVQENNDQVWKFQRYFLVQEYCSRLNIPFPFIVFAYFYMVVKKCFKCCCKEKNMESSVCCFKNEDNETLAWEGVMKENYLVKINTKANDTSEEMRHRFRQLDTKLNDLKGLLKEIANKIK

Consider `CCNC(=O)c1cnn(-c2ccc(-n3ccc(Cl)c(Cl)c3=O)cc2)c1C(F)(F)F`, for which the inhibition in data set [1] was 26%. Moreover, the inhibition result in data set [2] and in data set [3] was “inactive” throughout. For the same compound, the half-life in [4], in [5] and in [6] was more than 4 h each time. Also, the Activity entry in [7] and in data set [8] was “Non-Toxic” in each case. Also, the half-maximal inhibitory concentration (IC50) in data set [9] came to 0.43 µM.

The record behind these values is ChEMBL document CHEMBL4706728, “Discovery of a Highly Selective and Potent TRPC3 Inhibitor with High Metabolic Stability and Low Toxicity” (ACS Med Chem Lett, 2021).
